High-throughput results (PubChem BioAssay)
Rows were chosen to be rich in hits. Some 4.6% of all compounds tested hit in one or more screens of this group.
OX1R antag-1: antagonists of human orexin 1 receptor (OX1R); inhibition, % at 6.6 µM; OX1R-expressing cells, FRET antagonist read-out; 330,000 tested, 1.8% active; Orexin/Hypocretin receptor type 1 (Homo sapiens), O43613; in the data active = inhibition mostly above about 38%, no sharp cut-off; inactive = mostly below about 40%;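 note: 0% = agonist challenge alone and 100% = reference antagonist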
GPR7 antagonist: GPR7 receptor antagonists, primary screen, cell-based, fluorescence, single concentration | Neuropeptides B/W receptor type 1 (Homo sapiens), P48145 | GPR7-expressing cells, fluorescence antagonist assay | inhibition, % at 4.4 µM | 290,000 tested, 1.1% active | AID 1861, 2009; in the data active = inhibition above about 16%, passing the limit was not always enough;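 note: cells stimulated with the agonist NPW; 0% = agonist with vehicle and 100% = vehicle without agonist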
Target sequence (P48145 whole entry, looked up): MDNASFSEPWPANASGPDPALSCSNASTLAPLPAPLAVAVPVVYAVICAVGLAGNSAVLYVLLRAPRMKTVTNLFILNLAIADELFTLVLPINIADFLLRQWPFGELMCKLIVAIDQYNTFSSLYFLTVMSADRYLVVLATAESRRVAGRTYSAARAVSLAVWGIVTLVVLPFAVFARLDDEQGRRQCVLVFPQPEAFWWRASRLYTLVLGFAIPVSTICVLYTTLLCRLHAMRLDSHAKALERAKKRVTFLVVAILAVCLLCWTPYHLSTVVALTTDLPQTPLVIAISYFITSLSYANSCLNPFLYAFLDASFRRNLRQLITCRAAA
OX1R antag-2: OX1R (HCRTR1) antagonists, primary screen, fluorescence, CHO/OX1R cells, Fluo-8 calcium, orexin A; inhibition, % at 5 µM; 330,000 tested, 0.43% active; Fluo-8 calcium fluorescence; Orexin/Hypocretin receptor type 1 (Homo sapiens), O43613;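 active = inhibition above its plate's threshold, mean inhibition of all tested compounds on the plate plus 3 SD, cut at about 37% in these data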;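 note: 0% = orexin A challenge wells and 100% = SB-334867-A antagonist wells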
TAAR1 antag: human TAAR1 antagonists, primary screen, Fluo-8 calcium fluorescence, CHO RD-HGA16 cells | 360,000 tested, 1.5% active | inhibition, % at 3 µM | AID 624466, 2012 | antagonist | Trace amine-associated receptor 1 (Homo sapiens), Q96RJ0;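 active = inhibition above a per-plate cutoff, the mean inhibition of test compounds on that plate plus 3 SD, cut at about 49% in these data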;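 note: 0% = DMSO plus EC80 beta-PEA response and 100% = DMSO alone without agonist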
Target sequence (Q96RJ0 whole entry, looked up): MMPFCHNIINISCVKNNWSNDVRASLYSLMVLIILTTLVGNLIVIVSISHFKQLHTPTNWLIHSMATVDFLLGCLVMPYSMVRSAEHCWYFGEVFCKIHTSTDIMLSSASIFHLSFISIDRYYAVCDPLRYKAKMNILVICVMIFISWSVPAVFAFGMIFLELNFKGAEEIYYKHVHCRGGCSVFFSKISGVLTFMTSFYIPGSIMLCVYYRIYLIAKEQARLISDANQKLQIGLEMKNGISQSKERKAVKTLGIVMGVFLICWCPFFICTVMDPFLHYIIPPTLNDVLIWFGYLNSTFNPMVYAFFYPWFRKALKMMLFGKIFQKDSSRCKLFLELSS
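Test system: hTAAR1-expressing CHO RD-HGA16 cells, Gα16-coupled; Probe or stimulus: EC80 β-phenethylamine stimulus; Compound dosing: single nominal final test compound concentration of 3 µM; Timing: 140 s kinetic read after compound, 140 s after agonist; Signal: Fluo-8 calcium-sensitive fluorescence; Measure: % inhibition of agonist calcium response; Controls: DMSO and EC80 PEA controls.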
TAAR1 ag: human TAAR1 agonists, primary screen, Fluo-8 calcium fluorescence, CHO RD-HGA16 cells. 360,000 tested, 0.99% active. Trace amine-associated receptor 1 (Homo sapiens), Q96RJ0. vehicle wells 0%, saturating PEA agonist 100%. activation, % at 3 µM;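 active = activation above the mean activation of all test compounds in the run plus 3 SD, cut at about 38% in these data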
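Test system: RD-HGA16 (CHO) cells co-expressing Gα16 and hTAAR1 / Benchmarks: DMSO vehicle as 0%, PEA at EC100 as 100% / Repeats: no replicates (n 1) / Measure: % activation from peak over basal fluorescence ratio, DMSO-to-PEA scaled / Timing: 17-24 h plating, Fluo-8 75 min 37 °C, 30 min RT / Technique: kinetic Fluo-8 calcium fluorescence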
CHO parental Ca: ATP-evoked calcium signal inhibitors, parental CHO, primary screen, counter-screen for OX1R antagonist project, cell-based, fluorescence, Fluo-8 calcium dye; parental CHO-K1, ATP-induced calcium, Fluo-8 fluorescence; inhibition, % at 5.6 µM; 330,000 tested, 0.63% active; AID 463079, 2010;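 active = inhibition above that plate's mean sample inhibition plus 3 SD, cut at about 26% in these data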;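 note: 0% = ATP-challenged DMSO wells and 100% = DMSO wells without ATP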
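Assay system – parental CHO cells · Reagent – ATP stimulus · Detection – intracellular calcium via Fluo-8 no-wash fluorescent dye · Evaluation – percent inhibition of ATP-evoked calcium rise, normalized to controls · Controls – ATP wells versus no-ATP DMSO wells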
TAAR1 ag conf: human TAAR1 agonists, retest of hits, confirmation, Fluo-8 calcium fluorescence, CHO RD-HGA16 cells; shares compounds with TAAR1 ag; scaled: DMSO 0%, maximal phenethylamine 100%; activation, % at 3 µM; 2,400 tested, 82% active; AID 651783, 2012;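 active = activation above a cutoff set at the run's mean compound activation plus 3 SD, cut at about 39% in these data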
Ga16 nonsel ag: nonselective calcium mobilization agonists, CHO-Ga16 cells, counter-screen for hTAAR1 agonist project, cell-based, fluorescence, CHO-Ga16 parental line | shares compounds with TAAR1 ag | activation, % at 3 µM | AID 651787, 2012 | 2,400 tested, 50% active | Fluo-8 calcium fluorescence; normalized to maximal ATP response, DMSO zero;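 active = activation above the run cutoff, the mean activation over all tested wells plus 3 SD, cut at about 12% in these data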;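 note: 0% = DMSO wells and 100% = maximal ATP response on the peak over basal ratio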
TAAR1 desens: TAAR1 desensitization by agonist hits, confirmation, counter-screen for TAAR1 agonist project, cell-based, fluorescence, tachyphylaxis. shares compounds with TAAR1 ag. CHO RD-HGA16 hTAAR1, Fluo-8 calcium, beta-PEA response inhibition. inhibition, % at 3 µM. 2,400 tested, 46% active. AID 651951, 2012;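 active = inhibition above the run cutoff, the mean inhibition of all test compounds plus 3 SD, cut at about 49% in these data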;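 note: beta-PEA stimulus applied at its EC80; loss of beta-PEA calcium signal after compound pretreatment read as receptor desensitization; 0% = DMSO with beta-PEA at EC80 and 100% = DMSO alone without agonist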
Ga16 nonsel ant: inhibition of ATP-evoked calcium response in CHO-Ga16 cells, counter-screen for TAAR1 agonist project, cell-based, fluorescence | shares compounds with TAAR1 ag | CHO-Ga16 ATP-induced calcium, Fluo-8 fluorescence | inhibition, % at 3 µM | 2,400 tested, 39% active | AID 651952, 2012;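 active = inhibition above the plate's mean compound inhibition plus 3 SD, computed per plate, cut at about 22% in these data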;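 note: 0% = EC80 ATP with DMSO and 100% = DMSO wells without ATP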
Active calls of the source: *; . = no result shown.

SMILES | OX1R antag-1 | GPR7 antagonist | OX1R antag-2 | TAAR1 antag | TAAR1 ag | CHO parental Ca | TAAR1 ag conf | Ga16 nonsel ag | TAAR1 desens | Ga16 nonsel ant
CC(=O)N1CCN(C(=O)c2cc(C)oc2C)CC1 | 3.2 | . | 0.1 | -20.0 | 10.5 | -3.7 | . | . | . | .
O=C(COc1ccccc1)NNC(=O)c1cc2ccccc2oc1=O | 23.4 | -4.5 | -21.2 | 0.9 | 45.3* | -4.6 | 71.8* | 3.4 | 43.4 | 6.1
COc1ccc(NS(=O)(=O)c2ccc(-n3nnc4ccccc43)c([N+](=O)[O-])c2)cc1 | 11.8 | 6.6 | -3.0 | 31.7 | 52.4* | -5.7 | 72.0* | 39.2* | 50.0* | 40.4*
CCOc1ccccc1C(=O)N[C@H](C(=O)Nc1nc2c(s1)CCCC2)C(C)C | 16.6 | -13.9 | -48.6 | -23.0 | 45.6* | -35.7 | 41.2* | 13.0* | 3.0 | 5.8
N/C(Cc1cccc2ccccc12)=N\OC(=O)c1ccc2c(c1)OCO2 | 18.3 | -11.6 | -12.8 | 48.9* | 74.3* | -10.1 | 15.6 | 0.7 | 7.5 | 9.9
COP(=O)(OC)c1nc(-c2cccc3ccccc23)oc1NCCc1ccccc1 | -2.5 | 6.2 | -35.1 | 75.2* | 74.5* | -21.0 | 88.2* | 7.6 | 83.0* | 27.0*
Fc1ccc(-[n+]2nc(Nc3ccccc3)sc2-c2c(Cl)cccc2Cl)cc1 | 30.0 | 3.3 | 11.1 | 32.3 | 74.0* | 34.1 | 88.7* | 34.8* | 72.8* | 29.0*
COC(=O)[C@]12C[C@H](CC(=O)NCC34CC5CC(CC(C5)C3)C4)C(=O)N(Cc3ccccc3)C1=C[C@H](C1CCCC1)O[C@@H]2C | . | . | . | -22.3 | -1.7 | . | . | . | . | .
Cc1cccc2cc(C(c3nnnn3CC3CCCO3)N3CCc4ccccc4C3)c(=O)[nH]c12 (stereo not drawn) | 18.4 | -11.0 | -16.4 | . | . | -18.2 | . | . | . | .
O=S(=O)(Nc1nc2ccccc2s1)c1cnc(Cl)c(Br)c1 | 53.5 | -15.3 | -13.1 | 3.7 | -0.3 | -6.0 | . | . | . | .
NC(Cc1ccc(Cl)cc1)c1csc(Nc2ccc(-c3ccccc3)nn2)n1 (stereo not drawn) | . | . | . | 49.4* | 62.5* | . | 22.8 | 25.1* | 23.8 | 40.4*
CCOc1cccc(-c2c(C(=O)N/N=C(\C)c3cccs3)nnn2-c2nonc2N)c1 | -1.5 | -10.2 | -12.8 | 88.2* | 132.0* | -15.2 | 134.1* | 98.1* | 96.6* | 69.8*
CC(=Nc1ccc(O)cc1)c1sc2ccccc2c1O | 26.5 | -19.2 | 2.6 | 18.8 | 16.1 | 5.4 | . | . | . | .
COc1ccc(OCCCN2CCC(C(O)(c3ccccc3)c3ccccc3)CC2)cc1 | . | . | . | 10.2 | 38.4* | . | 42.5* | 20.1* | 25.3 | 22.2*
Cc1cccc(N2N=C(C(=O)O)CCC2=O)c1 | -2.9 | -1.6 | -13.7 | 14.8 | 1.9 | 6.1 | . | . | . | .
COc1ccc(Cn2c(-c3ccc(C)cc3)nc3c(c(=O)c4ccccc4n3C)c2=O)cc1 | 14.6 | -7.7 | -27.2 | 57.8* | 91.5* | -8.6 | 84.9* | 52.9* | 67.9* | 41.7*
COc1ccc2[nH]c(=O)c(CN(CCc3ccccc3)Cc3nnnn3CC3CCCO3)cc2c1 (stereo not drawn) | 32.6 | -15.1 | -17.8 | 72.4* | 84.5* | -25.3 | 87.9* | 7.7 | 81.3* | 24.9*
Cc1nnc(SCCC(=O)Nc2ccc(F)cc2)s1 | 21.2 | -1.8 | -0.1 | 8.8 | 5.0 | -4.8 | . | . | . | .
COc1ccc(NC(=O)COc2ccc(Br)cc2)c(OC)c1 | 9.0 | -3.9 | -15.7 | 66.8* | 67.9* | 1.4 | 42.9* | 12.7* | 28.7 | -2.6
COc1ccc(S(=O)(=O)Nc2cc3c4c(c2)CC(=O)N4CCC3)cc1OC | . | . | . | -26.7 | 0.6 | . | . | . | . | .
COc1ccc2[nH]c3c(c2c1)CCN1C(=O)C(CC(=O)NCCC2=CCCCC2)C[C@H](C(=O)N2CCCCC2)[C@@]31C (stereo partly drawn) | 13.8 | . | -3.2 | -16.2 | 1.9 | -16.0 | . | . | . | .
CC(C)c1ccc(OCCCN2CCC(C(O)(c3ccccc3)c3ccccc3)CC2)cc1 | . | . | . | 46.3 | 41.1* | . | 58.6* | 35.1* | 59.2* | 55.2*
C=CCNc1nc(-c2ccccc2)nc(-n2ccnc2)n1 | 14.2 | -13.7 | -25.0 | 23.6 | 46.3* | -5.7 | -4.0 | -1.4 | 0.1 | 11.5
Cc1ccc(C)c(C(O)c2ncc(-c3cccc(C(F)(F)F)c3)[nH]2)c1 (stereo not drawn) | . | . | . | 65.7* | 66.3* | . | 58.1* | 45.4* | 34.1 | 33.1*
CCOC(=O)C1=C(C)NC(C)=C(C(=O)OCC)C1C(=O)OCC(=O)NCc1ccc(F)cc1 | 13.9 | . | -13.5 | 10.6 | 13.1 | -28.2 | . | . | . | .
Cc1ccc(OCCCN2CCC(C(O)(c3ccccc3)c3ccccc3)CC2)cc1 | . | . | . | 12.6 | 30.9 | . | . | . | . | .
CN1CCN(c2ccc(NC(=O)CSc3ccccc3)cc2F)CC1 | 1.4 | 4.2 | -1.2 | 43.2 | 57.0* | 3.9 | 71.3* | 5.9 | 43.1 | 4.2
COc1cccc(CNC(=O)[C@H]2CCCN2C(=O)[C@H]2CCCN2C(=O)c2ccc(C)cc2)c1 | . | . | . | -32.0 | 6.7 | . | . | . | . | .
CN(C)S(=O)(=O)c1cccc(NC(=O)CNc2cccc(S(=O)(=O)N3CCCCC3)c2)c1 | . | . | . | 13.6 | 6.0 | . | . | . | . | .
N#Cc1nc(-c2cccs2)oc1NCCc1ccccc1 | 15.9 | 3.2 | -12.8 | 2.8 | 50.9* | -11.7 | 49.4* | 2.6 | 25.1 | 17.0
